T cruzi growth = T. cruzi intracellular proliferation inhibitors, primary screen, cell-based, beta-gal Tulahuen parasites, NIH3T3 host, luminescence; T. cruzi beta-gal in NIH3T3, GalScreen luminescence, 90 h; inhibition, % at 8.34 µM; 77,000 tested, 5.9% active;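 active = mean inhibition above about 93%, with at least 55% of replicates each passing it, limit read from the data, passing the limit was not always enough; inconclusive = only one of those two conditions holds; inactive = neither condition holds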
Pf Dd2 inh = P. falciparum Dd2 growth inhibitors, primary screen, SYBR Green fluorescence, single dose replicates | activity change, % at 10 µM | AID 1159554, 2015 | 94,000 tested, 2.3% active | 72 h; stronger effect = lower value; in the data active = activity change below about -80%; inconclusive = no clear call, values can overlap the other calls
IDH1 R132H inh = inhibitors of IDH1 R132H reductase, primary screen, biochemical, plate reader, single point; inhibition, % at 10 µM; Isocitrate dehydrogenase [NADP] cytoplasmic (Homo sapiens), O75874; 70,000 tested, 0.18% active; diaphorase/resazurin fluorescence, 60 min; in the data active = inhibition above about 34%; inconclusive = no clear call, values can overlap the other calls; inactive = below about 11%
GASC1 inh = inhibitors of GASC-1 (KDM4C) histone demethylase, primary screen, biochemical, single concentration HTS | GST-KDM4C 2-372, H3K9me3 peptide, LANCE TR-FRET | inhibition, % at 12.5 µM | 96,000 tested, 0.15% active;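 active = mean replicate inhibition above about 25%, with at least 55% of replicates also reaching it, limit read from the data, passing the limit was not always enough; inconclusive = only one of those two conditions met; inactive = neither condition met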
Target sequence (Q9H3R0 2-372 limits assumed): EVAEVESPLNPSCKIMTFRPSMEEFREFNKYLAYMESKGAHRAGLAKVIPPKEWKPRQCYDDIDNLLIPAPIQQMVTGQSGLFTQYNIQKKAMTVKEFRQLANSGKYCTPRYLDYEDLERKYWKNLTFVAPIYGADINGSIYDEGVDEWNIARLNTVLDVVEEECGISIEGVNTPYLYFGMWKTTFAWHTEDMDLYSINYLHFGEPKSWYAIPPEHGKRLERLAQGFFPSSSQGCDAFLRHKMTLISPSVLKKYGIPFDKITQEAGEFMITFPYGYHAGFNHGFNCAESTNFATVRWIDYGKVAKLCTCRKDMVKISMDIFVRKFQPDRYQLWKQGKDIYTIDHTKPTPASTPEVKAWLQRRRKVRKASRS
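material = GST-tagged GASC-1 (JMJD2C) catalytic fragment, aa 2-372 | amount = enzyme final amount 10 nM | medium = HEPES buffer, pH 7.5, plus ascorbate | also added = H3K9me3 peptide substrate, Fe(II), 2-oxoglutarate | dosing = single dose | times = 30 min demethylation and 1 h detection at room temperature | detection = LANCE TR-FRET | read-out basis = Fall in 671/618 emission ratio as inhibition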
Large screens that a line does not name were inactive; ! = not confirmed by another sample. Shown are actives, neighbours in structure and some others; about 5.9% of the full set was active somewhere.

Cc1ccc(S(=O)(=O)Nc2ccc3c(c2)C(=O)N([C@@H](C)CO)C[C@H](C)[C@@H](CN(C)S(=O)(=O)c2ccc(Cl)cc2)OCCCC[C@H](C)O3)cc1	Pf Dd2 inh -86.1
CO[C@H]1CN(C)C(=O)c2ccc(NC(=O)c3ccc(-c4ccccc4)cc3)cc2OC[C@@H](C)NC[C@@H]1C	Pf Dd2 inh -91.9
Cc1ccc(-c2ccc(C3[C@@H]4CN(Cc5cccnc5)C[C@H]3N4)cc2)cc1 (stereo not given in full)	Pf Dd2 inh -90.9! (no result: T cruzi growth, IDH1 R132H inh)
COc1ccc(S(=O)(=O)N(C)C[C@H]2OCCCC[C@H](C)Oc3ccc(NC(=O)CCCN(C)C)cc3C(=O)N([C@H](C)CO)C[C@H]2C)cc1	GASC1 inh 45.3 (no result: IDH1 R132H inh)
CC(C)NC(=O)Nc1cccc2c1O[C@H](CN(C)Cc1ccc(-c3ccccc3)cc1)[C@H](C)CN([C@@H](C)CO)C2=O	Pf Dd2 inh -85 (no result: IDH1 R132H inh)
COc1ccc2c3c([nH]c2c1)[C@@H](CO)N(Cc1ccccc1)CC31CCN(C(=O)c2cccnc2)CC1	Pf Dd2 inh -90 (no result: T cruzi growth, IDH1 R132H inh)
COc1ccc(CN(C)C[C@H]2OCCCC[C@H](C)Oc3ccc(NS(=O)(=O)c4ccc(OC)cc4)cc3C(=O)N([C@@H](C)CO)C[C@H]2C)cc1	Pf Dd2 inh -83 (no result: T cruzi growth)
C[C@@H]1CN([C@H](C)CO)C(=O)c2ccccc2-c2ccccc2CO[C@@H]1CN(C)Cc1ccc(-c2ccccc2)cc1	Pf Dd2 inh -83.0 (no result: T cruzi growth, IDH1 R132H inh)
CC(C)NC(=O)N1CCCCN2[C@H](C1)[C@H](c1ccc(C#CC3CC3)cc1)[C@@H]2CO	none (no result: IDH1 R132H inh)
CO[C@@H]1CN(C)C(=O)c2ccc(NC(=O)c3nc4ccccc4s3)cc2OC[C@H](C)N(Cc2cccnc2)C[C@@H]1C	Pf Dd2 inh -82.7 (no result: IDH1 R132H inh)
C[C@@H]1CN([C@@H](C)CO)C(=O)c2cc(NC(=O)Nc3ccc(C(F)(F)F)cc3)ccc2O[C@@H](C)CCCCO[C@@H]1CN(C)CC1CCCCC1	T cruzi growth 100
C[C@H](CO)N1C[C@H](C)[C@@H](CN(C)C(=O)c2ccccc2)Oc2cc(C3=CCCC3)ccc2S1(=O)=O	none
CN1c2ccc(Br)cc2[C@@H]2[C@@H](CCN2C(=O)C2CC2)[C@H]1CO	none (no result: IDH1 R132H inh)
O=C(CSc1nnc(-c2cccnc2)n1-c1cccc(C(F)(F)F)c1)c1ccc(F)cc1	none (no result: T cruzi growth, Pf Dd2 inh, GASC1 inh)
C[C@@H]1CCCCO[C@@H](CN(C)CC2CC2)[C@H](C)CN([C@@H](C)CO)C(=O)c2cc(NC(=O)Nc3ccc(C(F)(F)F)cc3)ccc2O1	none (no result: IDH1 R132H inh)
Cc1ccc(N(CC(=O)Nc2ccc(F)cc2)S(C)(=O)=O)cc1	none (no result: T cruzi growth, Pf Dd2 inh, GASC1 inh)
CCCN(C)C[C@@H]1OCCCC[C@@H](C)Oc2ccc(NC(=O)c3ccccc3)cc2C(=O)N([C@H](C)CO)C[C@@H]1C	Pf Dd2 inh -83!
C[C@H](CO)N1C[C@H](C)[C@H](CN(C)C(=O)C2CC2)Oc2cc(C#Cc3ccccc3)ccc2S1(=O)=O	Pf Dd2 inh -92
Cc1sc(NC(=O)COc2ccc(Cl)cc2Br)c(C(N)=O)c1C	none (no result: T cruzi growth, Pf Dd2 inh, GASC1 inh)
C[C@@H]1CN([C@@H](C)CO)C(=O)c2cccc(NC(=O)C3CCOCC3)c2O[C@H]1CN(C)Cc1ccc(-c2ccccc2)cc1	Pf Dd2 inh -84 (no result: IDH1 R132H inh)
Cc1noc(C)c1S(=O)(=O)N(C)C[C@H]1OCCCC[C@H](C)Oc2ccc(NC(=O)Nc3ccc(C(F)(F)F)cc3)cc2C(=O)N([C@H](C)CO)C[C@H]1C	none (no result: IDH1 R132H inh)
COc1ccc(NC(=O)CSc2nc3sc4c(c3c(=O)n2-c2ccccc2)CCC4)c([N+](=O)[O-])c1	none (no result: T cruzi growth, Pf Dd2 inh, GASC1 inh)
C[C@H]1CCCCO[C@H](CN(C)CC2CC2)[C@@H](C)CN([C@@H](C)CO)C(=O)c2cc(NC(=O)Nc3ccc4c(c3)OCO4)ccc2O1	Pf Dd2 inh -90 (no result: IDH1 R132H inh)
Cc1noc(C)c1S(=O)(=O)N(C)C[C@@H]1OCCCC[C@@H](C)Oc2ccc(NS(=O)(=O)c3ccc(Cl)cc3)cc2C(=O)N([C@@H](C)CO)C[C@H]1C	none
O=C(Nc1ccccc1C(=O)O)c1cccc(S(=O)(=O)Nc2cccc(Br)c2)c1	none (no result: T cruzi growth, Pf Dd2 inh, GASC1 inh)
Cc1ccc(S(=O)(=O)N2C(=O)CCC2C(=O)Nc2cccc(Br)c2)cc1 (stereo not given)	none (no result: T cruzi growth, Pf Dd2 inh, GASC1 inh)
CCCN(C)C[C@H]1Oc2cc(C#Cc3ccncc3)ccc2S(=O)(=O)N([C@H](C)CO)C[C@H]1C	none (no result: T cruzi growth)
COc1ccccc1C#Cc1ccc([C@H]2[C@H]3CN(CCC(F)(F)F)CCCCN3[C@H]2CO)cc1	none (no result: IDH1 R132H inh)
C[C@@H]1CN([C@H](C)CO)C(=O)c2cccc(NC(=O)C3CCOCC3)c2O[C@H]1CN(C)Cc1ccc(-c2ccccc2)cc1	Pf Dd2 inh -84

Assay outcomes from PubChem BioAssay.
